Results on 95 compounds are retold here after ChEMBL document CHEMBL4513216, “Probing the Open Global Health Chemical Diversity Library for Multistage-Active Starting Points for Next-Generation Antimalarials” (ACS Infect Dis, 2020).

The data set is described as follows: Toxicity liver stage against HepG2, at 10uM. The following applies: human, HepG2-A16-CD81EGFP cells; read-out: INHIBITION
Set-up: test concentration 10 uM, cell line HepG2-A16-CD81EGFP. It counts as cell-based. Put shortly: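 Uninfected HepG2-A16-CD81EGFP cells, 3 × 10^3 per well, 1536-well, plated on prespotted compound at 10 μM final, parasite-free screening media added to match infected plates; puromycin 10 μM positive, DMSO 0.5% negative; run in parallel with 48 h PbLuc assay at 37 °C, 5% CO2; viability by CellTiter-Glo luminescence, normalized to controls.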

`CC(C)N1CCC(c2ccnc3c(C(=O)N4CCOCC4)ncn23)CC1`: the cytotoxicity at 10 µM is -5.89%.

In the case of `COCCOC(=O)N1CC2=CC(C)(C)COc3ccc(OC)c(c32)C1`, the cytotoxicity at 10 µM came out at 1.22%.

Turning to `CN(Cc1ccco1)[C@@H]1CN(Cc2cnn(C)c2)[C@@H]2CCCO[C@H]12`, the cytotoxicity at 10 µM was -75.8%.

Consider `CC(C)(C)c1ccc(C2(C(=O)NCCS(C)(=O)=O)CC2)cc1`, for which the cytotoxicity at 10 µM turned out to be 2.91%.

`CN1C[C@@H](C(=O)NC2CC2)[C@@]2(COc3ccc(F)cc3C2=O)C1`: the cytotoxicity at 10 µM is -26.5%.

On to `CSC(C)(C)CNC(=O)NC1CCSCC1`, for which the cytotoxicity at 10 µM came out at 17.5%.

Take `CC(C)NC(=O)[C@@H]1CN(Cc2ccc3c(c2)OCO3)C[C@H]2OCC[C@H]21`: the cytotoxicity at 10 µM worked out at 3.65%.

On to `c1ccc(OC[C@]23COC[C@H]2CN(c2ncccn2)C3)nc1`, for which the cytotoxicity at 10 µM is -14.1%.

Regarding `Cn1c(=O)c2c(n3ncnc13)NC(=O)CC2c1cccc(Br)c1` (stereo not given), the cytotoxicity at 10 µM worked out at 7.83%.

As to `CN1CCCN(S(=O)(=O)c2cn(C)cn2)c2cc(Cl)ccc21`, the cytotoxicity at 10 µM amounted to 2.14%.

With `CC(C)n1cnc2c1C(C(=O)NCCO)N(Cc1ccccc1)CC2` (stereo not given), the cytotoxicity at 10 µM was found to be 2.43%.

Take `CCOc1ccccc1C(=O)NCCc1ccoc1`: the cytotoxicity at 10 µM stood at 8.54%.

As to `CN(CC(=O)Nc1cc(C(C)(C)C)n[nH]1)S(C)(=O)=O`, the cytotoxicity at 10 µM was 5.15%.

In the case of `Cc1ccsc1-c1nccn1CCN1CCCCC1CO` (stereo not given), the cytotoxicity at 10 µM is -8.11%.

As for `COc1ncccc1CN1CCN(c2noc(C(C)C)n2)CC1`, the cytotoxicity at 10 µM came out at 10.5%.

On to `COc1cc(C(=O)N(Cc2cnn(C)c2)C(C)C)ccc1OC(C)C`, for which the cytotoxicity at 10 µM was -6.02%.

Take `Cc1cccc(CN2C(=O)CC[C@@H]3[C@H]2CCN3CC2CCOCC2)n1`: the cytotoxicity at 10 µM was found to be 5.89%.

`CCc1ccsc1C(=O)NC(C#N)CC` (stereo not given): the cytotoxicity at 10 µM is 3.15%.

Turning to `COCCN1CCC2(CC1)CC(NC(=O)CN(C)C)c1ccccc1O2` (stereo not given), the cytotoxicity at 10 µM worked out at 0.169%.

Consider `CNC(=O)[C@H]1C[C@@H]2CN(C(=O)c3ccc(C)o3)C[C@@H]2N1S(C)(=O)=O`, for which the cytotoxicity at 10 µM was -2.33%.

For the compound `c1ccc2oc(CCCN3CCc4cncnc4C3)nc2c1`, the cytotoxicity at 10 µM was -14.6%.

`Cn1ccnc1CN1CCN(CC(O)c2ccc(F)cc2)CC1` (stereo not given): the cytotoxicity at 10 µM is -21.8%.

Take `CC(C)(C)CCNc1nccc(-c2c[nH][nH]c2=O)n1`: the cytotoxicity at 10 µM is -5.25%.

On to `CN(C)C(=O)CN1CCC2(CCN(C(=O)N3CCCC3)CC2)C1=O`, for which the cytotoxicity at 10 µM came to 2.7%.

`CC(C)[C@@H]1CN(CCOc2ccccc2)C[C@H]1NS(=O)(=O)N(C)C`: the cytotoxicity at 10 µM was -43%.

Regarding `O=S1(=O)NC(C2CCN(Cc3ccncc3)CC2)Nc2ccccc21` (stereo not given), the cytotoxicity at 10 µM is -19.3%.

With `Cc1cc(C)n(CC2CCCN2CC(=O)N(C)CCC#N)n1` (stereo not given), the cytotoxicity at 10 µM is -14.8%.

As for `CC(C)(CNC(=O)C1CCCCN1S(C)(=O)=O)N1CCOCC1` (stereo not given), the cytotoxicity at 10 µM is -7.15%.

Take `O=C(CCc1cccs1)N1CCCCC1Cn1cccn1` (stereo not given): the cytotoxicity at 10 µM worked out at 1.54%.

Take `O=C(c1cscn1)N1CCc2ncnc(-c3cccnc3)c2CC1`: the cytotoxicity at 10 µM is -1.6%.

In the case of `Cc1ccc(CCNc2nc(-c3ccncc3)nc3c2CCNCC3)o1`, the cytotoxicity at 10 µM is -132%.

Take `Cc1ccc(-n2cc(S(=O)(=O)Nc3cccc(C(=O)O)c3C)cn2)cc1`: the cytotoxicity at 10 µM is -1.74%.

Consider `Cc1cc(S(=O)(=O)N2CCCc3cc(F)cc(F)c32)sc1C(=O)O`, for which the cytotoxicity at 10 µM came out at 21.8%.

As for `Cc1ccn(-c2ccc(NCc3cccnc3N3CCCCC3)nn2)n1`, the cytotoxicity at 10 µM is 3.09%.

As for `CC(C)CN1CCc2[nH]cnc2C12CCN(C(=O)c1ccc[nH]1)CC2`, the cytotoxicity at 10 µM turned out to be 14.7%.

Consider `CCNc1ncc(C(=O)NCCc2ccc(C)c(C)c2)cn1`, for which the cytotoxicity at 10 µM is -5.1%.

On to `CCn1cc(S(=O)(=O)N2CCC(C)CC2)c(C)n1`, for which the cytotoxicity at 10 µM turned out to be 8.44%.

In the case of `CNC(=O)C1Cn2ccnc2C2(CCN(C(=O)c3ccccn3)CC2)O1` (stereo not given), the cytotoxicity at 10 µM was -144%.

For the compound `Cn1ccc(CN2CCC(NC(=O)C3CCCCC3)CC2)cc1=O`, the cytotoxicity at 10 µM was -13%.

`CCC1=N[C@@]2(CC[C@@H]3CN(Cc4ccccc4F)C[C@@H]32)C(=O)N1`: the cytotoxicity at 10 µM is -1.22%.

In the case of `CCOCC1c2c(ncn2C(C)C)CCN1C(C)C` (stereo not given), the cytotoxicity at 10 µM was determined as 10.5%.

Turning to `Cc1noc(C)c1-c1cncc(CC2CCN(C(=O)c3cc[nH]n3)C2)n1` (stereo not given), the cytotoxicity at 10 µM is -17.4%.

Consider `O=C1NCCN(C(=O)c2cn3ccsc3n2)C1Cc1ccccc1` (stereo not given), for which the cytotoxicity at 10 µM is -9.51%.

As for `COc1c(CNCc2cccc(C(=O)N(C)C)c2)c(C)nn1C`, the cytotoxicity at 10 µM is -16.9%.

As for `N#Cc1ccc(CN2CCN(Cc3ccncc3Cl)CC2=O)cc1`, the cytotoxicity at 10 µM came out at 6.43%.

As for `CCc1nnc2n1CCN(C(=O)c1ccc3c(c1)NC(=O)CO3)C2`, the cytotoxicity at 10 µM is 1.24%.

As to `COC(=O)CN(C(=O)c1cc(C(C)C)no1)c1cccc(F)c1`, the cytotoxicity at 10 µM came to 11.3%.

For `CCc1nn(C)c(CC)c1CNC(=O)Nc1cccc2c1CCN2C`, the cytotoxicity at 10 µM is -1.57%.

For `CC(C(=O)N(Cc1ccc(F)cc1)CC(F)(F)F)S(C)(=O)=O` (stereo not given), the cytotoxicity at 10 µM turned out to be 14.7%.

Take `CCNc1cc2c(nn1)CCN(C(=O)c1cc3ccccc3o1)C2`: the cytotoxicity at 10 µM was 3.88%.

With `Cc1nc(C2CCCN2C(=O)c2cnns2)no1` (stereo not given), the cytotoxicity at 10 µM was -3.71%.

For the compound `c1cnnc(N[C@@H]2CC[C@@H]3CN(Cc4ccc5cc[nH]c5c4)C[C@@H]32)c1`, the cytotoxicity at 10 µM was -0.423%.

Turning to `CCc1nc(C2CCCN(c3ncc(Br)cn3)C2)no1` (stereo not given), the cytotoxicity at 10 µM was found to be 1.47%.

As for `Cc1cc(C(=O)NCc2ccc(N3CCN(C)CC3)nc2)c(C)s1`, the cytotoxicity at 10 µM is -8.74%.

For the compound `O=C(N[C@@H]1CCNC[C@H]1O)c1cc(F)cc(Cl)c1`, the cytotoxicity at 10 µM was -3.12%.

Regarding `Cc1nn(C)c2c(NCc3ccccc3F)nc(C3CC3)nc12`, the cytotoxicity at 10 µM amounted to 15.5%.

`COC(=O)c1ccc(CN2CCN(Cc3nc(C)no3)CC2)s1`: the cytotoxicity at 10 µM came to 4.07%.

For `CC(NC(=O)c1cc(N2CCNC2=O)ccc1F)c1ccc(F)cc1` (stereo not given), the cytotoxicity at 10 µM was determined as 5.89%.

Regarding `Cn1ncc2c(NCC(=O)N3CCNCC3)nc(C(C)(C)C)nc21`, the cytotoxicity at 10 µM is -10.6%.

With `CCOC(=O)N1CCN(C(=O)c2cc(-c3ccc(Cl)cc3Cl)on2)CC1`, the cytotoxicity at 10 µM was determined as 2.42%.

In the case of `Cc1noc(C)c1CNCC1COCc2c(-c3ccsc3)nnn2C1` (stereo not given), the cytotoxicity at 10 µM was 5.74%.

As for `O=C(CC1NC(N2CCc3ccccc3C2)=NC1=O)Nc1ccccc1` (stereo not given), the cytotoxicity at 10 µM came to 2.96%.

Consider `CN(C)CCn1c([C@H]2CCCO2)cc2cccnc21`, for which the cytotoxicity at 10 µM was determined as 17.1%.

For `Cn1ncc2c(=O)[nH]c(CN3CCCC3c3cccs3)nc21` (stereo not given), the cytotoxicity at 10 µM was -4.43%.

Turning to `CS(=O)(=O)c1ccc2c(c1)N(C(=O)c1cccc(F)c1)CCC2`, the cytotoxicity at 10 µM was 8.05%.

In the case of `CCC(O)CN1CCN(C(=O)c2csc(COC)n2)CC1` (stereo not given), the cytotoxicity at 10 µM was found to be 7.72%.

`Cc1nnc(SCc2cccc(F)c2)n1CC(N)=O`: the cytotoxicity at 10 µM is -6.58%.

Regarding `Cn1cc(-c2nc(C(=O)N3CCCC3c3cnn(C)c3)cs2)cn1` (stereo not given), the cytotoxicity at 10 µM is 1.85%.

Regarding `Cc1cc(C(=O)NCc2ccc(-c3n[nH]cc3C(=O)N(C)C)cc2)on1`, the cytotoxicity at 10 µM is 4.29%.

Turning to `COc1ccc(C2CCCN2C(=O)c2ccnc(NC3CC3)c2)cc1` (stereo not given), the cytotoxicity at 10 µM came to 3.07%.

In the case of `Fc1ccccc1OCCc1cc(C2CNCCO2)n[nH]1` (stereo not given), the cytotoxicity at 10 µM is -2.16%.

With `Cc1cc(C)c(C(=O)N2CCc3c(ncn3CCc3ccccc3)C2)[nH]1`, the cytotoxicity at 10 µM stood at 7.13%.

As for `CCCNC(=O)C1CCN(CC(O)c2ccccc2)CC1` (stereo not given), the cytotoxicity at 10 µM is -2.21%.

As to `CCN(CC)C(=O)CN(C)Cc1nc2c(cnn2C)c(=O)[nH]1`, the cytotoxicity at 10 µM is -0.958%.

For `O=C(CN1CCCc2cc(F)cc(F)c21)Nc1ccc(Br)cn1`, the cytotoxicity at 10 µM worked out at 11%.

For the compound `O=C(Cc1ccon1)N1CCN(c2ccc(F)cc2Cl)CC1`, the cytotoxicity at 10 µM came to 1.02%.

For the compound `Cc1nnc(C(C)N2CCN(Cc3ccc(C(F)(F)F)cc3)CC2)o1` (stereo not given), the cytotoxicity at 10 µM amounted to 8.15%.

Regarding `CCn1cc(Br)c(C(=O)NCc2ccccc2)n1`, the cytotoxicity at 10 µM was 7.61%.

As for `Cc1ccc(CN2CC[C@@H](O)[C@@H]2Cc2cnn(C)c2)o1`, the cytotoxicity at 10 µM is -71%.

Regarding `CC(C)CCN1Cc2c(C(=O)O)ncn2-c2ccccc2S1(=O)=O`, the cytotoxicity at 10 µM amounted to 6.72%.

As for `O=c1cc(-c2ccccc2)nc2n1CCCCC2`, the cytotoxicity at 10 µM was 1.36%.

Turning to `COc1cc(I)c(Cl)cc1C(=O)N(C)C`, the cytotoxicity at 10 µM came to 11%.

On to `CC(C)c1nnc(NC(=O)CSCc2cc(=O)n3ccccc3n2)s1`, for which the cytotoxicity at 10 µM was 2.08%.

Turning to `COc1ncc(C)cc1NC(=O)CCc1ccccn1`, the cytotoxicity at 10 µM was -9.58%.

Turning to `CN1C[C@@H](F)[C@@H](OCc2nc3ccccc3[nH]2)C1`, the cytotoxicity at 10 µM amounted to 5.34%.

For `COCCN(C)C[C@@H]1CN(C(=O)C(C)(C)c2ccccc2)C[C@@H]1CO`, the cytotoxicity at 10 µM is 16.7%.

Turning to `COCCN1CCN(Cc2cccnc2)[C@H]2CS(=O)(=O)C[C@H]21`, the cytotoxicity at 10 µM worked out at 6.03%.

For `CN(Cc1nccn1C)S(=O)(=O)N1CCCC1c1ccco1` (stereo not given), the cytotoxicity at 10 µM is 3.21%.

Take `NCC1(c2cccc(C(F)(F)F)c2)CCCC1`: the cytotoxicity at 10 µM is -5.7%.

As to `COc1ccc(C2(CNC(C)c3nnc(C)o3)CCCCC2)cc1` (stereo not given), the cytotoxicity at 10 µM was determined as 4.21%.

Regarding `Cc1nn(C)c(N(C)C)c1CNCc1cccnc1N1CCOCC1`, the cytotoxicity at 10 µM is -141%.

For `O=C(NCC(O)c1ccoc1)Nc1c(F)cccc1F` (stereo not given), the cytotoxicity at 10 µM was -5.86%.

For `COC1CCN(C(=O)CCc2c(C)nc3ccnn3c2C)CC1`, the cytotoxicity at 10 µM was -5.72%.

As to `Cc1ccc(CN2CC(C(=O)NCC3CC3)C3(CCOCC3)C2)s1` (stereo not given), the cytotoxicity at 10 µM is -3.66%.

On to `Cn1ccc(-c2cc(C(=O)N3CCC(C(N)=O)CC3)c3ccccn23)n1`, for which the cytotoxicity at 10 µM is -105%.
